Assay results reported in article PMC3600088 (Journal of medicinal chemistry, 2013).
pIC50: −log10 of the molar value. “Also recorded” adds a separate entry of the source. Read-outs that look alike come from different tables or passages of the source.

What was measured:
CMG2 = target: T1, CMG2 (Homo sapiens, UniProt P58335, C175A/R40C); experiment: CMG2-Protective antigen; assay type: binding; settings: for inhibitory activity in CMG2 FRET assay: concentrations up to 300 μM
T1 sequence (P58335 40-217 R40C/C175A): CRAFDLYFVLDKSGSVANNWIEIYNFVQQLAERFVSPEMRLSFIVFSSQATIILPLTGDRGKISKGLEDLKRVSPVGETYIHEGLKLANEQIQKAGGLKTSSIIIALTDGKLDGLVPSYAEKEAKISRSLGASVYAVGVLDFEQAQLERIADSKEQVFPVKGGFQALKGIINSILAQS

Caco-2 monolayers = settings: cited from earlier work
[1] = IP and orally at doses up to 30 mg/kg/day; cited from earlier work
[2] = system: human dermal microvascular endothelial cells (HMVEC-d); experiment: Endothelial cell migration assay; assay type: cell-based; settings: ex vivo endothelial cell migration assay
Outline: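 HMVEC-d kept in EGM-2 and used before passage 7, resuspended in EBM with 0.1% BSA. 20,000 cells were placed on fibronectin-coated 8.0 μm-pore polycarbonate transwell inserts over full-serum (5%) medium with or without test compound, and left to migrate 4 h. Top-side cells were removed, membranes fixed and Diff-Quick stained, and 4 10X fields counted. Counts were normalized to no-treatment control, with IC50 from a binding-isotherm fit. Two experiments, n=3 each.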

bFGF-driven angiogenesis = experiment: Mouse corneal micropocket assay; assay type: in vivo, C57BL/6J mice; settings: mice
Outline: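 Pellets with 80 ng bFGF were implanted in C57BL/6J corneas, five mice per group. Test compound was given daily by oral gavage at 20 mg/kg in 5% ethanol, or IP at 10 mg/kg/day in 2.5% DMSO, 5% Cremophor EL, 5% Tween-80, 7.5% N-methyl-2-pyrrolidone, 0.9% NaCl. Controls received vehicle. Dosing began at implantation, and vascular area was measured by slit lamp on postoperative day 5 (~10 eyes/group, t-test).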

HMVEC-d cells = experiment: Endothelial cell proliferation assay; assay type: cell-based, human; settings: at doses that inhibited migration, 24 and 72 hours
angiogenesis [3] = settings: cited from earlier work
H+, K+, ATPase = settings: cited from earlier work
[4] = cited from earlier work
DNA polymerases = settings: certain DNA polymerases; cited from earlier work
[5] = cited from earlier work; remark: listed apart in the source
angiogenesis [6] = settings: therapeutic concentrations; cited from earlier work

COC(=O)c1cc(O)c(O)c(O)c1 [Methyl Gallate]
inhibitory activity in CMG2 FRET assay (CMG2): None of these compounds exhibited any inhibitory activity

O=C(OC[C@H]1O[C@@H](OC(=O)c2cc(O)c(O)c(O)c2)[C@H](OC(=O)c2cc(O)c(O)c(O)c2)[C@@H](OC(=O)c2cc(O)c(O)c(O)c2)[C@@H]1OC(=O)c1cc(O)c(O)c(O)c1)c1cc(O)c(O)c(O)c1 [PGG, 1,2,3,4,6-penta-O-galloyl-β-D-glucopyranose]
nature of transport (Caco-2 monolayers): saturable | ill effects [1]: without ill effects | activity of HPLC fractions in the FRET assay (CMG2; fractions of the "tannic acid" sample): active | IC50 (in words) (CMG2; in vitro FRET binding assay): submicromolar | IC50 of endothelial cell migration (in words) [2]: submicromolar | inhibition of bFGF-driven angiogenesis (bFGF-driven angiogenesis; 10 mg/kg IP, 80 ng bFGF pellet): significantly inhibited | inhibition of bFGF-driven angiogenesis (vessel area) (bFGF-driven angiogenesis; 20 mg/kg/day by oral gavage, 80 ng bFGF pellet, day 5): significantly inhibited; also recorded: statistically significant | signs of toxicity (weight loss, hunched posture, behavioral abnormalities) (bFGF-driven angiogenesis; 10 mg/kg IP or 20 mg/kg/day oral): no obvious signs of toxicity | cytotoxic or cytostatic effects (HMVEC-d cells): no cytotoxic or cytostatic effects | dose at which antiangiogenic activity has been evoked (angiogenesis [3]): 4 mg/kg | IC50 (in words) (H+, K+, ATPase): submicromolar | plasma concentrations ([4]; intraperitoneal administration): single-digit micromolar | plasma concentrations ([4]; oral administration): submicromolar | circulating concentrations ([4]; oral dose of 80 mg/kg, experimental animals): < 1 µM | IC50 (in words) (DNA polymerases): submicromolar

CCCOC(=O)c1cc(O)c(O)c(O)c1 [Propyl Gallate]
inhibitory activity in CMG2 FRET assay (CMG2): None of these compounds exhibited any inhibitory activity

O=C(OC[C@H]1O[C@@H](OC(=O)c2cc(O)c(O)c(OC(=O)c3cc(O)c(O)c(O)c3)c2)[C@H](OC(=O)c2cc(O)c(O)c(OC(=O)c3cc(O)c(O)c(O)c3)c2)[C@@H](OC(=O)c2cc(O)c(O)c(OC(=O)c3cc(O)c(O)c(O)c3)c2)[C@@H]1OC(=O)c1cc(O)c(O)c(OC(=O)c2cc(O)c(O)c(O)c2)c1)c1cc(O)c(O)c(OC(=O)c2cc(O)c(O)c(O)c2)c1 [Tannic acid]
toxicity upon administration in mice [5]: toxic effects

COc1ccc2[nH]c([S+]([O-])Cc3ncc(C)c(OC)c3C)nc2c1 (centres unmarked) [omeprazole]
inhibition of angiogenesis (angiogenesis [6]): fails to inhibit angiogenesis

Protocatechillic acid
pIC50 (CMG2): < 3.52
